Consider 7 compounds from ChEMBL document CHEMBL3232734, “Nitric oxide (NO) releasing poly ADP-ribose polymerase 1 (PARP-1) inhibitors targeted to glutathione S-transferase P1-overexpressing cancer cells” (J Med Chem, 2014).

The structures appear in SMILES notation. Calls of active or inactive are those of the source. No cut-off for these calls is given here.

The target in series [1] is T1, Poly [ADP-ribose] polymerase 1 (Homo sapiens, UniProt P09874). As to the kind of experiment: Inhibition of PARP-1 (unknown origin) assessed as incorporation of biotinylated poly ADP-ribose onto histone proteins measured without activation by GSH by colorimetric analysis. In a few lines: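 Colorimetric PARP assay kit measuring biotinylated poly(ADP-ribose) incorporation onto histones, run per the manufacturer's protocol. Absorbance read at 450 nm. Inhibitor tested over 0.01 nM–1 μM, prodrug given without GSH activation. At least three experiments, each at least in triplicate.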

The next series has as its system NCI-H1693. The experiment in a line: In vitro antiproliferative activity against human NCI-H1693 cells assessed as inhibition of cell proliferation after 72 hrs by MTT assay. The format is functional, cell-based. The note with it: NCI-H1693, 72 h.
The test system of a further series is NCI-H2030. As to the kind of experiment: In vitro antiproliferative activity against human NCI-H2030 cells assessed as inhibition of cell proliferation after 72 hrs by MTT assay. The format is functional, cell-based. Conditions: NCI-H2030, 72 h. Background: Tetrazolium dyes change colour on reduction, which living cells bring about.
Series [2] can be described thus: Prodrug activation assessed as GSH reactivity in aqueous phosphate buffer at pH 7.4 by UV-Visible spectrophotometer analysis. The format is physicochemical. In a few lines:
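UV–vis kinetics at 37 °C in 0.1 M phosphate buffer, pH 7.4, with 50 μM DTPA and 4 mM GSH, with or without 40 nM recombinant GSTP1 or GSTA1. Substrate (typically 10 μM) added after thermal equilibration. Ratios are k with enzyme over k with GSH alone.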

Series [3] is described as follows: In vitro antiproliferative activity against human H23 cells assessed as inhibition of cell proliferation after 72 hrs by MTT assay. The format is functional, cell-based. The note with it: NCI-H23, 72 h.
Series [4] concerns NCI-H1703. As to the kind of experiment: Increase in intracellular reactive oxygen/nitrogen species in human NCI-H1703 cells at 10 uM after 60 mins by DCF-DA dye based luminescence spectrometer analysis. In kind it is functional, cell-based. In a few lines: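 Cells in six-well plates (6 × 10^5/well) loaded with 5 μM DCF-DA in HBSS, 30 min at 37 °C, 5% CO2, then rinsed. Fresh HBSS with compound (10 μM) or DMSO control added. After 60 min cells scraped into HBSS; DCF fluorescence read at ex 488 / em 530 nm. At least three experiments, each at least in triplicate.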

Series [5] can be described thus: In vitro antiproliferative activity against human NCI-H2023 cells assessed as inhibition of cell proliferation after 72 hrs by MTT assay. The format is functional, cell-based. The note with it: NCI-H2023, 72 h.
Series [6] concerns NCI-H1703. As to the kind of experiment: In vitro antiproliferative activity against human NCI-H1703 cells assessed as inhibition of cell proliferation after 72 hrs by MTT assay. In kind it is functional, cell-based. Conditions: NCI-H1703, 72 h.
A short description of series [7]: In vitro antiproliferative activity against human H460 cells assessed as inhibition of cell proliferation after 72 hrs by MTT assay. The format is functional, cell-based. The note with it: NCI-H460, 72 h.
In series [8] the test system is NCI-H1703. As to the kind of experiment: Increase in intracellular nitric oxide release in human NCI-H1703 cells at 10 uM after 30 mins by DAF-FM dye based luminescence spectrometer analysis. The format is functional, cell-based.
Series [9] is described as follows: In vitro antiproliferative activity against human NCI-H1944 cells assessed as inhibition of cell proliferation after 72 hrs by MTT assay. The format is functional, cell-based. The note with it: NCI-H1944, 72 h.
Series [10] is described as follows: In vitro antiproliferative activity against human H441 cells assessed as inhibition of cell proliferation after 72 hrs by MTT assay. In kind it is functional, cell-based. Conditions: NCI-H441, 72 h.
The nature of series [11]: In vitro antiproliferative activity against human NCI-H1568 cells assessed as inhibition of cell proliferation after 72 hrs by MTT assay. In kind it is functional, cell-based. Conditions: NCI-H1568, 72 h.
The subject of series [12] is A549. The experiment in a line: In vitro antiproliferative activity against human A549 cells assessed as inhibition of cell proliferation after 72 hrs by MTT assay. The format is functional, cell-based. The note with it: A549, 72 h.
The test system of a further series is NCI-H322M. As to the kind of experiment: In vitro antiproliferative activity against human NCI-H322M cells assessed as inhibition of cell proliferation after 72 hrs by MTT assay. In kind it is functional, cell-based.
Another series relates to NCI-H2122. As to the kind of experiment: In vitro antiproliferative activity against human NCI-H2122 cells assessed as inhibition of cell proliferation after 72 hrs by MTT assay. In kind it is functional, cell-based. Conditions: NCI-H2122, 72 h.
For the next series, the system named is NCI-H1355. The experiment in a line: In vitro antiproliferative activity against human NCI-H1355 cells assessed as inhibition of cell proliferation after 72 hrs by MTT assay. Conditions: NCI-H1355, 72 h. The format is functional, cell-based.
The next series concerns NCI-H1792. As to the kind of experiment: In vitro antiproliferative activity against human NCI-H1792 cells assessed as inhibition of cell proliferation after 72 hrs by MTT assay. In kind it is functional, cell-based. Conditions: NCI-H1792, 72 h.
Series [13] concerns the target T1, Poly [ADP-ribose] polymerase 1. As to the kind of experiment: Inhibition of PARP-1 (unknown origin) assessed as incorporation of biotinylated poly ADP-ribose onto histone proteins by colorimetric analysis.
Series [14] relates to A549. The experiment in a line: Retention time of the compound in human A549 cells treated with 2-(2,4-dinitrophenoxy)-1-(4-(2-fluoro-5-((4-oxo-3,4-dihydrophthalazin-1-yl)methyl)benzoyl)piperazin-1-yl)diazene oxide at 10 uM by LC/MS/MS analysis. The note with it: a549, 10 µM. In kind it is ADME, cell-based. In a few lines:
(§1)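 A549 cells plated in flasks overnight at 37 °C, then treated with 10 μM compound for varying times. Lysed by scraping in 10 mM HCl/acetonitrile, 5% sulfosalicylic acid added, centrifuged at 12000g for 15 min, filtered. Analyzed on a C18 column, 0.2 mL/min, H2O/acetonitrile/0.1% formic acid gradient, by Q-TOF LC/MS/MS in positive mode; extracted ion chromatograms at [M+H]+.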

Series [15] concerns the target T2, Glutathione S-transferase A1 (Homo sapiens, UniProt P08263).
T2 sequence (P08263 whole entry): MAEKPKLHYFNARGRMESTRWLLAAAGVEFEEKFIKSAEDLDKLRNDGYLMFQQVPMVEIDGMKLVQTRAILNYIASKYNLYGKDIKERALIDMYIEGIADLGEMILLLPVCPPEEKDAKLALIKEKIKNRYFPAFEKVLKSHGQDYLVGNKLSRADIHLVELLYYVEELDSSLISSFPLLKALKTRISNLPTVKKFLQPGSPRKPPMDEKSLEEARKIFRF
The experiment in a line: Ratio of prodrug activation in presence of GSH and recombinant GSTA1 (unknown origin) to prodrug activation in presence of GSH by UV-Visible spectrophotometry. In a few lines:
(§2)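 UV–vis kinetics at 37 °C in 0.1 M phosphate buffer, pH 7.4, with 50 μM DTPA and 4 mM GSH, with or without 40 nM recombinant GSTP1 or GSTA1. Substrate (typically 10 μM) added after thermal equilibration. Absorbance followed at 302 nm; first-order rate from an exponential fit. Ratios are k with enzyme over k with GSH alone.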

Series [16] deals with Glutathione S-transferase P (Homo sapiens, UniProt P09211). The experiment in a line: Ratio of prodrug activation in presence of GSH and recombinant GSTP1 (unknown origin) to prodrug activation in presence of GSH by UV-Visible spectrophotometry. In a few lines: as §2
The subject of the next series is Mus musculus. As to the kind of experiment: Systemic toxicity in NCr nu/nu athymic mouse xenografted with human A549 cells assessed as body weight at 92 umol/kg, iv administered two times a week for 4 weeks (reference value: 25.0 +/-0.78 gms). Conditions: in vivo, 672 h. The format is organism-based. Background: Xenograft models place foreign cells or tissue in a host animal.

Series [17] concerns NCI-H1703. As to the kind of experiment: Induction of apoptosis in human NCI-H1703 cells assessed as cleaved caspase-7 level at 5 to 25 uM by immunoblot analysis. The format is functional, cell-based. The note with it: 5 to […] uM. A general note: A western blot detects proteins with antibodies after separation by electrophoresis.
Series [18] concerns A549. As to the kind of experiment: Retention time of the compound in human A549 cells at 10 uM by LC/MS/MS analysis. The format is ADME, cell-based. The note with it: a549, 10 µM. In a few lines: as §1
The subject of series [19] is Tumour. The experiment in a line: Drug uptake in tumor of NCr nu/nu athymic mouse xenografted with human A549 cells at 92 umol/kg, iv administered two times a week for 4 weeks. The note with it: in vivo, 672 h. The format is ADME, organism-based, Neoplasm. In a few lines: (§3)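 A549 cells (RPMI 1640 + 10% FBS, ≤4 passages) harvested at 70–80% confluence, 5 × 10^6 cells in PBS implanted s.c.; at ~3 mm × 3 mm tumors, mice randomized into groups of 12. Tail-vein injection at 92 μmol/kg in 20 μL DMSO, twice weekly for 4 weeks; saline or DMSO controls. Tumors caliper-measured twice weekly, volume = π/2 × L × W². Tumors resected at end, frozen, extracted for metabolite analysis by LC/MS.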

Series [20] has as its system Tumour. As to the kind of experiment: Drug metabolism in tumor of NCr nu/nu athymic mouse xenografted with human A549 cells assessed as metabolite formation at 92 umol/kg, iv administered two times a week for 4 weeks. In kind it is ADME, organism-based, Neoplasm. Conditions: in vivo, 672 h. In a few lines: as §3
For series [21], the system named is NCI-H1703. The experiment in a line: Induction of DNA strand break damage in human NCI-H1703 cells at 5 uM after 24 hrs by comet assay. In kind it is functional, cell-based.
In series [22] the test system is A549. As to the kind of experiment: Anticancer activity against human A549 cells xenografted in NCr nu/nu athymic mouse assessed as reduction of tumor growth at 92 umol/kg, iv administered two times a week for 4 weeks. In kind it is functional, organism-based. In a few lines: as §3

T1 sequence (P09874 whole entry): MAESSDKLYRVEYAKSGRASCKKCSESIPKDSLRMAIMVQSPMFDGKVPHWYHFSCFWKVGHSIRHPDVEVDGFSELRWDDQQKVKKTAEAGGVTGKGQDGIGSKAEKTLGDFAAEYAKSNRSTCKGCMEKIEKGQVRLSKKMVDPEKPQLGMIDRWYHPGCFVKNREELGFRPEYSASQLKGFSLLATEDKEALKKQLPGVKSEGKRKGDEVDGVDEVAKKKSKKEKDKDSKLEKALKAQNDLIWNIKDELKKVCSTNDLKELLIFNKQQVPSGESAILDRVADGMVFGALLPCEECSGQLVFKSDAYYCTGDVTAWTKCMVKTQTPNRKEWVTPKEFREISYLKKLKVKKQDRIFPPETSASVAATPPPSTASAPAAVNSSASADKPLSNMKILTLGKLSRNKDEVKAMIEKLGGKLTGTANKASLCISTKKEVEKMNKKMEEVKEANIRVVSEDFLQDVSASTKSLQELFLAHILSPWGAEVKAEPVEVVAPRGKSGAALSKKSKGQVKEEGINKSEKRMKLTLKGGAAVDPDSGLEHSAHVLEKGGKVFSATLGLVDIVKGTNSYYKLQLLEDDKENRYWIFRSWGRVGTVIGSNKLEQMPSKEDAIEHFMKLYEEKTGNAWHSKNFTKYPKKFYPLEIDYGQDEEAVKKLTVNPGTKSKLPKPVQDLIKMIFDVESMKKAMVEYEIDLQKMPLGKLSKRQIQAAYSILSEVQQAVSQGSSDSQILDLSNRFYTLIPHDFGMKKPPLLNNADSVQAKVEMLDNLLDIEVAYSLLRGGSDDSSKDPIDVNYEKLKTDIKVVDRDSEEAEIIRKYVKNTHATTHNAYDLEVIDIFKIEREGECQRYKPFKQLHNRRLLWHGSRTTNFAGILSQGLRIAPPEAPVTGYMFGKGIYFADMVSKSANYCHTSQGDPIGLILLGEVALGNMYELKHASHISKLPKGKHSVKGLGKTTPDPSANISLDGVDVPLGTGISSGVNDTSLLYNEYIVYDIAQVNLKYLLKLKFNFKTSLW
Glutathione S-transferase P, sequence (P09211 whole entry): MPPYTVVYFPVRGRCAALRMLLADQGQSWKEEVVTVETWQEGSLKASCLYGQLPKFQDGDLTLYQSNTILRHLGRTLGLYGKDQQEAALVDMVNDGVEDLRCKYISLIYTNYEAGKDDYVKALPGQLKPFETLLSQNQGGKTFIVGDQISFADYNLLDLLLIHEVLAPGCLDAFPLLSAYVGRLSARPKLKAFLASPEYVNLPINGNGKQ

Turning to `O=C(c1cccc(Cc2n[nH]c(=O)c3ccccc23)c1)N1CCN(/[N+]([O-])=N/Oc2ccc([N+](=O)[O-])cc2[N+](=O)[O-])CC1`, the IC50 (usually the concentration that inhibits the measured activity by half) was determined as 0.123 µM in series [1]; 5.3 µM in the series with NCI-H1693; 13.8 µM in the series on NCI-H2030; 7.5 µM in series [3]; 19.4 µM in series [5]; 6.8 µM in the series on NCI-H1703 [6]. The IC50 in [7] is 13.8 µM; in [9], 14 µM; in series [10] it was 8.1 µM; in series [11] it was 6.5 µM; in the series on A549 [12], 16.8 µM; with NCI-H322M, 9 µM. For the same compound, the IC50 is 11.2 µM with NCI-H2122, 11.4 µM in the series on NCI-H1355 and 14 µM with NCI-H1792. The t1/2 in series [2] amounted to 11.2 min. The result in the series with NCI-H1703 [4] and in the series on NCI-H1703 [8] was Active.
In the case of `O=C(c1cccc(Cc2n[nH]c(=O)c3ccccc23)c1)N1CCNCC1`, in [13], the IC50 was 0.0305 µM.
For the compound `N[C@@H](CCC(=O)N[C@@H](CSc1ccc([N+](=O)[O-])cc1[N+](=O)[O-])C(=O)NCC(=O)O)C(=O)O`, in the series on A549 [14], the Retention_time is 13.8 min.
For the compound `O=C(c1cc(Cc2n[nH]c(=O)c3ccccc23)ccc1F)N1CCNCC1`, in the series with A549 [14], the Retention_time stood at 11.9 min. Besides, in [13], the IC50 was determined as 0.0069 µM.
With `CNc1ccc(C(=O)Oc2cc(O/N=[N+](\[O-])N(C)C)c([N+](=O)[O-])cc2[N+](=O)[O-])cc1`, the t1/2 in series [2] worked out at 2 min. Further, the Ratio in [15] is recorded as 3.7; in [16], 5.4.
Take `O=C(c1cc(Cc2n[nH]c(=O)c3ccccc23)ccc1F)N1CCN(C(=O)C2CC2)CC1` [OLAPARIB]: in the series with Mus musculus, the Activity is recorded as 25.6 g. Moreover, the result in the series on NCI-H1703 [17] was inactive.
On to `O=C(c1cc(Cc2n[nH]c(=O)c3ccccc23)ccc1F)N1CCN(/[N+]([O-])=N/Oc2ccc([N+](=O)[O-])cc2[N+](=O)[O-])CC1`, for which the IC50 was determined as 0.058 µM in series [1]; 5.4 µM in the series with NCI-H1693; 9.2 µM in the series with NCI-H2030; 8.4 µM in series [3]; 15 µM in series [5]; 4.3 µM with NCI-H1703 [6]. Further, the IC50 in [7] is 16.4 µM; in series [9] it was 10.5 µM; in series [10], 4.5 µM; in series [11], 3 µM; in the series on A549 [12], 13.5 µM; with NCI-H322M, 7.9 µM. In addition, the IC50 with NCI-H2122 came out at 7.5 µM; with NCI-H1792, 12.7 µM. In addition, the t1/2 in series [2] is recorded as 11.6 min. In addition, the result with NCI-H1703 [4], with NCI-H1703 [8], in the series with NCI-H1703 [17] and in the series on NCI-H1703 [21] was Active. Further, the Retention_time with A549 [18] is 18.2 min. In addition, the Drug uptake result with Tumour [19] was “Active”. For the same compound, the Ratio in series [15] came to 20.4; in [16], 10.6. For the same compound, the Activity in the series on Mus musculus was 27.7 g. Besides, the Drug metabolism entry in the series with Tumour [20] is “metabolite_detected”. Besides, the “growth inhibition (GI)” value with A549 [22] is “Active”.
